Data published in publication PMC12830962 (Nature Communications, 2025).
Ends that are not written are not given here. * marks the point of attachment. Biotin = O=C1N[C@H]2[C@H](CS[C@H]2CCCCC(=O)*)N1; Ahx = NCCCCCC(=O)O

Columns and labels:
[1] = test system: human adipocytes from a type 2 diabetic donor (PT5022); assay: Glucose uptake assay, adipocytes from type 2 diabetic donor; assay type: cell-based; details: 100 nM insulin
In short: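 Adipocytes from a type 2 diabetic donor were differentiated from preadipocytes and exposed on day 7 to test compound in DMEM with 0.2% BSA for 24 h. Uptake was read by luminescence (Glucose Uptake-Glo).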

Gal4-PPARα (PPARα-LBD) = biological target: T1, Gal4-PPARα (PPARα-LBD) (Homo sapiens, UniProt Q07869); assay: Gal4-PPARα LBD::UAS-luciferase reporter cotransfection assay in HEK293T cells; assay type: cell-based; details: 1 μΜ compound
T1 sequence (Q07869 239-466 limits assumed): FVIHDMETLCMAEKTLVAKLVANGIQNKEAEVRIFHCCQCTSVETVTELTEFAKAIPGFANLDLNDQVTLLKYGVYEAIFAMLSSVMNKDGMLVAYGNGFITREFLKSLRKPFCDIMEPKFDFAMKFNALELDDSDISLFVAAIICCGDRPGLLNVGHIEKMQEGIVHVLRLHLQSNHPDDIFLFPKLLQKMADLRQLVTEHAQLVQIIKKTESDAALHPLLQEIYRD
In short: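 HEK293T cells were seeded at 3.3 × 10^6 per 10-cm plate. After 24 h they were PEI-transfected with 8 μg total DNA, Gal4-PPAR LBD plasmid and UAS-luciferase reporter at 1:1. After a further 24 h, cells were replated at 10,000 cells/well in 384-well plates, left 3 h, then given test compound or DMSO for 18 h. Luciferase was read with Britelite Plus.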

[2] = biological target: T2, His-hPPARγ-LBD (PPARγ2 residues 231–505) (human, UniProt P37231-1 231-505); assay: AlphaScreen or HTRF
T2 sequence (looked up): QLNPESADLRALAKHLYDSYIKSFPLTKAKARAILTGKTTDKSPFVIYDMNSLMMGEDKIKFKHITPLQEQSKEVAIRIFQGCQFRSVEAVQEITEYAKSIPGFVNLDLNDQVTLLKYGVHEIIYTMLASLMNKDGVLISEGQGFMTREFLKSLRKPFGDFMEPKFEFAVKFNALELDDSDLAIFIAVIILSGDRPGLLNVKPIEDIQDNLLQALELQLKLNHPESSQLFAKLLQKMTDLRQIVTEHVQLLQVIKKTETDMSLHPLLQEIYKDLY

CN(CCOc1ccc(CC2SC(=O)NC2=O)cc1)c1ccccn1 (stereo not shown) [Rosi, rosiglitazone]
insulin-stimulated glucose uptake compared to DMSO [1]: significantly enhanced

Cc1c(C)n(Cc2cccc(OC(C)(C)C(=O)O)c2)c2ccc(C(=O)N[C@@H](C)c3ccc(C(C)(C)C)cc3)cc12 [SR10171]
insulin-stimulated glucose uptake compared to DMSO [1]: significantly enhanced
PPARα activation compared to that observed with GW7647 treatment (Gal4-PPARα (PPARα-LBD)): ~ 45%

B1: biotin-Ahx-SRC1-2 coactivator peptide (peptide)
peptide: {Biotin-Ahx}-LTERHKILHRLLQEGSPSD
binding result [2]: binds
